Assay results: publication PMC3683554 (Nature structural & molecular biology, 2013)

How the values were obtained:
cBAK = experiment: Calpain protease sensitivity assay of cBAK; format: biochemical, human; conditions: 50 mM HEPES pH 7.5, 10 mM DTT, 1 µM m-calpain, 0.5 mM CaCl2, 1% CHAPS, 24°C
[1] = tested on: bid−/− bim−/− mouse liver mitochondria (BAK); experiment: MOMP assay, cyt c release from bid−/− bim−/− mouse liver mitochondria; format: biochemical; conditions: for BAK-mediated MOMP (cyt c release), bid−/− bim−/− mitochondria: 1 h incubation, peptides up to 50 μM
How it was run: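 Enriched mitochondrial fractions purified from bid−/− bim−/− mouse liver, run in parallel with bak−/− mouse liver mitochondria. Mitochondria incubated 1 h with unstapled or hydrocarbon-stapled BH3 peptides; MOMP read as cytochrome c release.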

[2] = tested on: bak−/− mouse liver mitochondria; experiment: MOMP assay with cBAK mutants or SAHBq–cBAK traps and NC BID ± ABT-737; format: biochemical; conditions: 1 h incubation
[3] = target: calpain-proteolyzed cBAK (residues 15–186) (human) (UniProt Q16611); experiment: AUC

Compound	Calpain sensitivity of cBAK with peptide, in CHAPS (cBAK)	BAK-mediated MOMP (cyt c release), bid−/− bim−/− mitochondria [1]	also measured
CC[C@H](C)[C@H](NC(=O)[C@H](CO)NC(=O)[C@H](CCCNC(=N)N)NC(=O)[C@H](CC(=O)O)NC(=O)[C@H](CCSC)NC(=O)[C@H](CO)NC(=O)[C@H](CC(=O)O)NC(=O)CNC(=O)[C@@H](NC(=O)[C@H](CCC(N)=O)NC(=O)[C@H](C)NC(=O)[C@H](CC(C)C)NC(=O)[C@H](Cc1c[nH]cn1)NC(=O)[C@H](CCCNC(=N)N)NC(=O)[C@H](C)NC(=O)[C@@H](NC(=O)[C@H](CC(N)=O)NC(=O)[C@H](CCCNC(=N)N)NC(=O)[C@@H](NC(=O)[C@@H](NC(=O)[C@H](CC(=O)O)NC(=O)[C@H](CCC(=O)O)NC(C)=O)[C@@H](C)CC)[C@@H](C)CC)[C@@H](C)CC)C(C)C)C(N)=O [BH3a]	susceptible to proteolysis by calpain	–	–
NLWAAQRYGRELRRMSDKFVDSFKK [BADa]	unable to activate cBAK	largely inactive	–
LWAAQRYGRELRXMSDXFVDSF (sidechain bridge or staple) [BAD SAHB]	–	unable to robustly activate BAK	–
AEIIVECATQLRRVGDKLNFRI [NOXA/BIDf]	enhanced protease sensitivity	weakly active	–
CN(C)CC[C@H](CSc1ccccc1)Nc1ccc(S(=O)(=O)NC(=O)c2ccc(N3CCN(Cc4ccccc4-c4ccc(Cl)cc4)CC3)cc2)cc1[N+](=O)[O-] [ABT-737]	–	–	Effect of ABT-737 on MOMP activity of BH2-tethered SAHBq–cBAK traps [2]: failed to enhance; Effect of ABT-737 on MOMP activity of untethered cBAK mutants [2]: augmented
QPSPARAPAELEVECATQLRXFGDXLNFRQ (sidechain bridge or staple) [NOXA SAHB]	–	unable to robustly activate BAK	BAK-mediated MOMP at the highest concentration tested ([1]; highest concentration tested): weak BAK-mediated MOMP
PAELEVECATQLRRFGDKLNFRQKLL [NOXAa]	unable to activate cBAK	largely inactive	–
BID SAHBa (stapled BID BH3 peptide) (from UniProt P55957 80-101)	–	–	fold enhancement of BAK binding over the unstapled counterpart (BH3a) [3]: 10 fold; stoichiometry N [3]: 1
LWAAQRIGRELRRMGDEMVDSI [BAD/BIDa]	enhanced protease sensitivity	weakly active	–
